≈ marks a conversion by molar mass, not a printed value. Calls of active or inactive are those of the source. No cut-off for these calls is given here.
Legend:
[1] = test system: Enterobacter cloacae; experiment: Antimicrobial activity against Enterobacter cloacae after 24 hrs by microdilution technique; type: functional
Method in brief: (§1)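 Broth microdilution in LB medium. Inoculum is 1.0 × 10^4 cfu per well, from a saline-adjusted suspension of 1.0 × 10^5 cfu/ml. Compounds are dissolved in DMSO. Incubated 24 h at 28 C. MIC is the lowest concentration with no visible growth under a binocular microscope. MBC is read by subculture into fresh broth for 72 h, with no growth taken as 99.5% kill. OD is read at 655 nm.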

[2] = test system: Pseudomonas aeruginosa; experiment: Antimicrobial activity against Pseudomonas aeruginosa after 24 hrs by microdilution technique; type: functional; method in brief: as §1
[3] = test system: Bacillus cereus; experiment: Antimicrobial activity against Bacillus cereus after 24 hrs by microdilution technique; type: functional; method in brief: as §1
[4] = test system: Escherichia coli; experiment: Antimicrobial activity against Escherichia coli after 24 hrs by microdilution technique; type: functional; method in brief: as §1
[5] = test system: Micrococcus flavus; experiment: Antimicrobial activity against Micrococcus flavus at 10 ug/disk after 24 hrs by disk diffusion assay; type: functional; conditions: read-out: IZ
Method in brief: (§2)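 Disc diffusion on 4 mm filter discs. Bacteria are grown overnight in LB at 28 C, then adjusted in saline to 1.0 × 10^5 cfu/ml. The suspension is mixed into top agar over peptone agar plates. Plates are incubated 24 h at 28 C, and growth-inhibition zone diameter is measured. Streptomycin and ampicillin controls are applied from a 1 mg/ml stock. Tests are done in duplicate.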

[6] = test system: Listeria monocytogenes; experiment: Antimicrobial activity against Listeria monocytogenes at 10 ug/disk after 24 hrs by disk diffusion assay; type: functional; method in brief: as §2
[7] = test system: Escherichia coli; experiment: Antimicrobial activity against Escherichia coli at 10 ug/disk after 24 hrs by disk diffusion assay; type: functional; conditions: for zone of inhibition at 10 µg/disc: read-out: IZ; method in brief: as §2
[8] = test system: Micrococcus flavus; experiment: Antimicrobial activity against Micrococcus flavus after 24 hrs by microdilution technique; type: functional; method in brief: as §1
[9] = test system: Staphylococcus aureus; experiment: Antimicrobial activity against Staphylococcus aureus at 10 ug/disk after 24 hrs by disk diffusion assay; type: functional; method in brief: as §2
[10] = test system: Enterobacter cloacae; experiment: Antimicrobial activity against Enterobacter cloacae at 1 umol/disk after 24 hrs by disk diffusion assay; type: functional; method in brief: as §2
[11] = test system: Salmonella typhimurium; experiment: Antimicrobial activity against Salmonella Typhimurium after 24 hrs by microdilution technique; type: functional, Salmonella enterica subsp. enterica serovar Typhimurium; conditions: Salmonella enterica; method in brief: as §1
[12] = test system: Staphylococcus aureus; experiment: Antimicrobial activity against Staphylococcus aureus after 24 hrs by microdilution technique; type: functional; method in brief: as §1
[13] = test system: Pseudomonas aeruginosa; experiment: Antimicrobial activity against Pseudomonas aeruginosa at 1 umol/disk after 24 hrs by disk diffusion assay; type: functional; method in brief: as §2
[14] = test system: Bacillus cereus; experiment: Antimicrobial activity against Bacillus cereus at 10 ug/disk after 24 hrs by disk diffusion assay; type: functional; method in brief: as §2
[15] = test system: Staphylococcus aureus; experiment: Antimicrobial activity against Staphylococcus aureus at 1 umol/spot after 18 hrs by TLC-bioautographic method; type: functional
Method in brief: (§3)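 TLC bioautography. Samples are spotted on silica gel TLC plates, then sprayed with bacteria (1.0 × 10^5 cfu/ml) in tryptic soy broth. Plates are incubated 18 h at 37 C and sprayed with 3% aqueous p-iodonitrotetrazolium violet. After a further 3 h, growth is stopped with 70% EtOH. White zones on a pink background are scored as inhibition-zone diameter with standard errors.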

[16] = test system: Micrococcus flavus; experiment: Antimicrobial activity against Micrococcus flavus at 1 umol/disk after 24 hrs by disk diffusion assay; type: functional; method in brief: as §2
[17] = test system: Staphylococcus aureus; experiment: Antimicrobial activity against Staphylococcus aureus at 1 umol/disk after 24 hrs by disk diffusion assay; type: functional; method in brief: as §2
[18] = test system: Salmonella typhimurium; experiment: Antimicrobial activity against Salmonella Typhimurium at 10 ug/disk after 24 hrs by disk diffusion assay; type: functional, organism-based; conditions: Salmonella enterica subsp. enterica serovar Typhimurium; method in brief: as §2
[19] = test system: Pseudomonas aeruginosa; experiment: Antimicrobial activity against Pseudomonas aeruginosa at 1 umol/spot after 18 hrs by TLC-bioautographic method; type: functional; method in brief: as §3
[20] = test system: Listeria monocytogenes; experiment: Antimicrobial activity against Listeria monocytogenes at 1 umol/spot after 18 hrs by TLC-bioautographic method; type: functional; method in brief: as §3
[21] = test system: Escherichia coli; experiment: Antimicrobial activity against Escherichia coli at 1 umol/disk after 24 hrs by disk diffusion assay; type: functional; method in brief: as §2
[22] = test system: Pseudomonas aeruginosa; experiment: Antimicrobial activity against Pseudomonas aeruginosa at 10 ug/disk after 24 hrs by disk diffusion assay; type: functional; method in brief: as §2
[23] = test system: Salmonella typhimurium; experiment: Antimicrobial activity against Salmonella Typhimurium at 1 umol/spot after 18 hrs by TLC-bioautographic method; type: functional; method in brief: as §3
[24] = test system: Bacillus cereus; experiment: Antimicrobial activity against Bacillus cereus at 1 umol/spot after 18 hrs by TLC-bioautographic method; type: functional; method in brief: as §3
[25] = test system: Enterobacter cloacae; experiment: Antimicrobial activity against Enterobacter cloacae at 1 umol/spot after 18 hrs by TLC-bioautographic method; type: functional; method in brief: as §3
[26] = test system: Bacillus cereus; experiment: Antimicrobial activity against Bacillus cereus at 1 umol/disk after 24 hrs by disk diffusion assay; type: functional; method in brief: as §2
[27] = test system: Listeria monocytogenes; experiment: Antimicrobial activity against Listeria monocytogenes after 24 hrs by microdilution technique; type: functional; method in brief: as §1
[28] = test system: Micrococcus flavus; experiment: Antimicrobial activity against Micrococcus flavus at 1 umol/spot after 18 hrs by TLC-bioautographic method; type: functional; method in brief: as §3
[29] = test system: Enterobacter cloacae; experiment: Antimicrobial activity against Enterobacter cloacae at 10 ug/disk after 24 hrs by disk diffusion assay; type: functional; method in brief: as §2
[30] = test system: Listeria monocytogenes; experiment: Antimicrobial activity against Listeria monocytogenes at 1 umol/disk after 24 hrs by disk diffusion assay; type: functional; method in brief: as §2
[31] = test system: Salmonella typhimurium; experiment: Antimicrobial activity against Salmonella Typhimurium at 1 umol/disk after 24 hrs by disk diffusion assay; type: functional, organism-based; conditions: Salmonella enterica subsp. enterica serovar Typhimurium; method in brief: as §2
[32] = test system: Escherichia coli; experiment: Antimicrobial activity against Escherichia coli at 1 umol/spot after 18 hrs by TLC-bioautographic method; type: functional; method in brief: as §3

| MIC [1] [µM] | MIC [2] [µM] | MIC [3] [µM] | MIC [4] [µM] | MIC [8] [µM] | MIC [11] [µM] | MIC [12] [µM] | Structure (SMILES) | MBC [1] [µM] | MBC [2] [µM] | MBC [3] [µM] | MBC [4] [µM] | zone of inhibition at 10 µg/disc [5] [mm] | inhibition zone (IZ) [6] | MBC [8] [µM] | inhibition zone (IZ) [10] | MBC [11] [µM] | MBC [12] [µM] | inhibition zone (IZ) [13] | inhibition zone (IZ) [14] | inhibition zone (IZ) [15] | further results |
| --- | --- | --- | --- | --- | --- | --- | --- | --- | --- | --- | --- | --- | --- | --- | --- | --- | --- | --- | --- | --- | --- |
| 195 (≈ 100 µg/mL) | 780 (≈ 401 µg/mL) | 195 (≈ 100 µg/mL) | 195 (≈ 100 µg/mL) | 195 (≈ 100 µg/mL) | 195 (≈ 100 µg/mL) | 195 (≈ 100 µg/mL) | Nc1nc(-c2ccc(Nc3nc(Nc4ccccc4)nc(Nc4ccccc4)n3)cc2)cc(-c2ccco2)n1 | 390 (≈ 200 µg/mL) | 780 (≈ 401 µg/mL) | 390 (≈ 200 µg/mL) | 390 (≈ 200 µg/mL) | 6 | inactive | 390 (≈ 200 µg/mL) | inactive | 390 (≈ 200 µg/mL) | 390 (≈ 200 µg/mL) | inactive | inactive | 0.06 millimeter | zone of inhibition at 10 µg/disc [7]: 10 mm; inhibition zone (IZ) [9]: inactive; inhibition zone (IZ) [16]: 0.03 millimeter; inhibition zone (IZ) [17]: inactive; inhibition zone (IZ) [18]: inactive; inhibition zone (IZ) [19]: inactive; inhibition zone (IZ) [20]: 0.08 millimeter; inhibition zone (IZ) [21]: 0.05 millimeter; inhibition zone (IZ) [22]: inactive; inhibition zone (IZ) ([23]; Salmonella enterica subsp. enterica serovar Typhimurium): inactive; inhibition zone (IZ) [24]: inactive; inhibition zone (IZ) [25]: 0.08 millimeter; inhibition zone (IZ) [26]: inactive; MBC [27]: 780 µM (≈ 401 µg/mL); MIC [27]: 780 µM (≈ 401 µg/mL); inhibition zone (IZ) [28]: 0.07 millimeter; inhibition zone (IZ) [29]: inactive; inhibition zone (IZ) [30]: inactive; inhibition zone (IZ) [31]: inactive; inhibition zone (IZ) [32]: 0.08 millimeter |
| 172 (≈ 100 µg/mL) | 688 (≈ 400 µg/mL) | 172 (≈ 100 µg/mL) | 172 (≈ 100 µg/mL) | 172 (≈ 100 µg/mL) | 172 (≈ 100 µg/mL) | 172 (≈ 100 µg/mL) | N#Cc1c(-c2ccc(Cl)cc2)cc(-c2ccc(Nc3nc(Nc4ccccc4)nc(Nc4ccccc4)n3)cc2)nc1N | 344 (≈ 200 µg/mL) | 688 (≈ 400 µg/mL) | 344 (≈ 200 µg/mL) | 344 (≈ 200 µg/mL) | 7 | inactive | 344 (≈ 200 µg/mL) | inactive | 344 (≈ 200 µg/mL) | 344 (≈ 200 µg/mL) | inactive | inactive | inactive | zone of inhibition at 10 µg/disc [7]: 7 mm; inhibition zone (IZ) [9]: inactive; inhibition zone (IZ) [16]: 0.04 millimeter; inhibition zone (IZ) [17]: inactive; inhibition zone (IZ) [18]: inactive; inhibition zone (IZ) [19]: 0.09 millimeter; inhibition zone (IZ) [20]: 0.08 millimeter; inhibition zone (IZ) [21]: 0.04 millimeter; inhibition zone (IZ) [22]: inactive; inhibition zone (IZ) [23]: 0.08 millimeter; inhibition zone (IZ) [24]: inactive; inhibition zone (IZ) [25]: 0.08 millimeter; inhibition zone (IZ) [26]: inactive; MBC [27]: 688 µM (≈ 400 µg/mL); MIC [27]: 688 µM (≈ 400 µg/mL); inhibition zone (IZ) [28]: 0.07 millimeter; inhibition zone (IZ) [29]: inactive; inhibition zone (IZ) [30]: inactive; inhibition zone (IZ) [31]: inactive; inhibition zone (IZ) [32]: 0.09 millimeter |
| 89.5 (≈ 49.9 µg/mL) | 179 (≈ 99.9 µg/mL) | 89.5 (≈ 49.9 µg/mL) | 89.5 (≈ 49.9 µg/mL) | 179 (≈ 99.9 µg/mL) | 179 (≈ 99.9 µg/mL) | 179 (≈ 99.9 µg/mL) | Nc1nc(-c2ccc(Cl)cc2)cc(-c2ccc(Nc3nc(Nc4ccccc4)nc(Nc4ccccc4)n3)cc2)n1 | 179 (≈ 99.9 µg/mL) | 358 (≈ 200 µg/mL) | 179 (≈ 99.9 µg/mL) | 179 (≈ 99.9 µg/mL) | 9 | inactive | 358 (≈ 200 µg/mL) | inactive | 358 (≈ 200 µg/mL) | 358 (≈ 200 µg/mL) | inactive | inactive | 0.04 millimeter | inhibition zone (IZ) [7]: inactive; zone of inhibition at 10 µg/disc ([9]; read-out: IZ): 7 mm; inhibition zone (IZ) [16]: 0.05 millimeter; inhibition zone (IZ) [17]: 0.04; inhibition zone (IZ) [18]: inactive; inhibition zone (IZ) [19]: inactive; inhibition zone (IZ) [20]: 0.08 millimeter; inhibition zone (IZ) [21]: inactive; inhibition zone (IZ) [22]: inactive; inhibition zone (IZ) [23]: 0.07 millimeter; inhibition zone (IZ) [24]: 0.09 millimeter; inhibition zone (IZ) [25]: inactive; inhibition zone (IZ) [26]: inactive; MBC [27]: 716 µM (≈ 400 µg/mL); MIC [27]: 358 µM (≈ 200 µg/mL); inhibition zone (IZ) [28]: 0.07 millimeter; inhibition zone (IZ) [29]: inactive; inhibition zone (IZ) [30]: inactive; inhibition zone (IZ) [31]: inactive; inhibition zone (IZ) [32]: 0.08 millimeter |

Reference: ChEMBL document CHEMBL1154716, “Synthesis of some new S-triazine based chalcones and their derivatives as potent antimicrobial agents” (2010)
